Experimental data from ChEMBL document CHEMBL4312003, “Optimization of biaryloxazolidinone as promising antibacterial agents against antibiotic-susceptible and antibiotic-resistant gram-positive bacteria” (Eur J Med Chem, 2020).
Values after ≈ are worked out from the molar mass of the structure shown.

Experiments:
[1] = Solubility of compound in water by UV spectrophotometric analysis; type: physicochemical
[2] = Metabolic stability in rat assessed as half life measured after intragastric administration; type: ADME; conditions: in vivo, po
[3] = Drug metabolism in rat plasma assessed as N-[[(5S)-3-[3-fluoro-4-[3-hydroxy-4-[(E)-(4-methylpiperazin-1-yl)iminomethyl]phenyl]phenyl]-2-oxo-oxazolidin-5-yl]methyl]acetamide formation administered vig ig route measured by UPLC-QTOF/MS analysis; type: ADME; conditions: po
[4] = Drug metabolism in rat plasma assessed as N-[[(5S)-3-[3-fluoro-4-[4-[(E)-piperazin-1-yliminomethyl]phenyl]phenyl]-2-oxo-oxazolidin-5-yl]methyl]acetamide formation administered vig ig route measured by UPLC-QTOF/MS analysis; type: ADME; conditions: po
[5] = Drug metabolism in rat plasma assessed as N-[[(5S)-3-[3-fluoro-4-(4-formylphenyl)phenyl]-2-oxo-oxazolidin-5-yl]methyl]acetamide formation administered vig ig route measured by UPLC-QTOF/MS analysis; type: ADME; conditions: po
[6] = Drug metabolism in rat plasma assessed as 4-[4-[(5S)-5-(acetamidomethyl)-2-oxo-oxazolidin-3-yl]-2-fluoro-phenyl]benzoic acid formation administered vig ig route measured by UPLC-QTOF/MS analysis; type: ADME; conditions: po
[7] = test system: Staphylococcus aureus; assay: Antibacterial activity against Staphylococcus aureus ATCC 29213 assessed as complete reduction in bacterial cell growth by CLSI protocol based broth liquid microdilution method; type: functional
Summary of the method: (§1)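 Broth liquid microdilution per CLSI guidelines; isolates identified on an automated MicroScan system before testing. MIC taken as lowest concentration giving total inhibition of bacterial growth, reported in μg/mL. S. aureus ATCC29213 run as the control strain.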

[8] = test system: Staphylococcus aureus; assay: Antibacterial activity against methicillin-resistant Staphylococcus aureus assessed as complete reduction in bacterial cell growth by CLSI protocol based broth liquid microdilution method; type: functional; summary of the method: as §1
[9] = test system: Staphylococcus aureus; assay: Antibacterial activity against methicillin-sensitive Staphylococcus aureus assessed as complete reduction in bacterial cell growth by CLSI protocol based broth liquid microdilution method; type: functional; summary of the method: as §1
[10] = test system: Enterococcus faecalis; assay: Antibacterial activity against linezolid-resistant Enterococcus faecalis assessed as complete reduction in bacterial cell growth by CLSI protocol based broth liquid microdilution method; type: functional; summary of the method: as §1
[11] = test system: Enterococcus faecium; assay: Antibacterial activity against vancomycin-resistant Enterococcus faecium assessed as complete reduction in bacterial cell growth by CLSI protocol based broth liquid microdilution method; type: functional; summary of the method: as §1
[12] = test system: Staphylococcus aureus; assay: Antibacterial activity against clinical isolates of methicillin-sensitive Staphylococcus aureus assessed as reduction in bacterial cell growth by CLSI protocol based broth microdilution method; type: functional; summary of the method: as §1
[13] = test system: Enterococcus faecalis; assay: Antibacterial activity against clinical isolates of linezolid-resistant Enterococcus faecalis assessed as complete reduction in bacterial cell growth by CLSI protocol based broth liquid microdilution method; type: functional; summary of the method: as §1
[14] = test system: Enterococcus faecium; assay: Antibacterial activity against clinical isolates of vancomycin-resistant Enterococcus faecium assessed as complete reduction in bacterial cell growth by CLSI protocol based broth liquid microdilution method; type: functional; summary of the method: as §1
[15] = test system: Staphylococcus aureus; assay: Potency index, ratio of rade-zolid MIC to compound MIC for antibacterial activity against Staphylococcus aureus ATCC 29213 by CLSI protocol based broth liquid microdilution method; type: functional
[16] = test system: Staphylococcus aureus; assay: Potency index, ratio of rade-zolid MIC to compound MIC for antibacterial activity against methicillin-sensitive Staphylococcus aureus by CLSI protocol based broth liquid microdilution method; type: functional
[17] = test system: Enterococcus faecalis; assay: Potency index, ratio of rade-zolid MIC to compound MIC for antibacterial activity against linezolid-resistant Enterococcus faecalis by CLSI protocol based broth liquid microdilution method; type: functional
[18] = test system: Enterococcus faecium; assay: Potency index, ratio of rade-zolid MIC to compound MIC for antibacterial activity against vancomycin-resistant Enterococcus faecium by CLSI protocol based broth liquid microdilution method; type: functional
[19] = Stability in simulated gastric acid assessed as compound remaining at pH 1.2 incubated for 0.5 hrs; type: ADME; conditions: read-out: Stability
[20] = Stability in simulated gastric acid assessed as compound remaining at pH 1.2 incubated for 1 hr; type: ADME; conditions: read-out: Stability
[21] = Stability in simulated gastric acid assessed as compound remaining at pH 1.2 incubated for 1.5 hrs; type: ADME; conditions: read-out: Stability
[22] = Stability in simulated gastric acid assessed as compound remaining at pH 1.2 incubated for 2 hrs; type: ADME; conditions: read-out: Stability
[23] = test system: HepG2; assay: Cytotoxicity against human HepG2 cells assessed as reduction in cell viability incubated for 48 hrs by MTT assay; type: cell-based; conditions: HepG2, 48 h
Summary of the method: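 HepG2 cells were grown in RPMI1640 with 10% FBS and plated at about 4×10^4 cells/well in MEM. After 24 h at 37 °C in 5% CO2, compounds were added at the indicated final concentrations for 48 h. MTT was added (0.5 mg/mL final) for 4 h at 37 °C and the formazan dissolved in DMSO. Absorbance was read at 492 nm (630 nm reference). Each compound was tested three times; IC50 given as mean ± SD.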

[24] = target: T1, MAO-A (Homo sapiens, UniProt P21397); assay: Inhibition of recombinant human MAO-A (active motif 31502) at 30 uM using luciferin as substrate incubated for 15 mins followed by substrate addition and measured after 60 mins by luminescence based method relative to control; conditions: probe luciferin
T1 sequence (P21397 whole entry): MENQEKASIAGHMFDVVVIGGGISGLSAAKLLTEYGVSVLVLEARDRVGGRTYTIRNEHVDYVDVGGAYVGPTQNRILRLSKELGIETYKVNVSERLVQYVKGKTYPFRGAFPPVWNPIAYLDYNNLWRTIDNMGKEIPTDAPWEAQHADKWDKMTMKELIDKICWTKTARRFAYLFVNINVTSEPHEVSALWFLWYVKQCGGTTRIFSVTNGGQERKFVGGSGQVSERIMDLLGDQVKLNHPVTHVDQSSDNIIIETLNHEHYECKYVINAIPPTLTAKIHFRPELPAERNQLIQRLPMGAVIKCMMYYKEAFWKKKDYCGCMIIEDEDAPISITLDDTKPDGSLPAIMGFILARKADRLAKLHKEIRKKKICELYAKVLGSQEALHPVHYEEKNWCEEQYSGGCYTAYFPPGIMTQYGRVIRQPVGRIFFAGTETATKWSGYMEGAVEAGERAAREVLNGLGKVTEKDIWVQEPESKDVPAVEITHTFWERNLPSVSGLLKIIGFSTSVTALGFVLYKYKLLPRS
Summary of the method: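 Recombinant human MAO-A was measured with the MAO-Glo kit, modified. Compounds were in DMSO (1% DMSO final) and preincubated with enzyme 15 min at room temperature. Luciferin-derivative substrate was then added and the reaction run 60 min at room temperature. Luciferase detection reagent was added for 20 min and luminescence read. Buffer without enzyme served as the 100% inhibition control; DMSO alone as the no-inhibition control. Percent inhibition = (Max − signal)/(Max − Min)×100.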

[25] = test system: Staphylococcus aureus; assay: Potency index, ratio of MIC of linezolid to MIC of compound for antibacterial activity against clinical isolates of methicillin-sensitive Staphylococcus aureus by CLSI protocol based broth liquid microdilution method; type: functional
[26] = Stability in human liver microsomes assessed as half life at 1.5 uM preincubated for 5 mins with NADPH and measured after 45 mins by LC/MS analysis; type: ADME, Microsome; conditions: liver microsomes
Summary of the method: (§2)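 Compound solution at 1.5 µM with 0.75 mg/mL microsomes (before NADPH addition) was preincubated 5 min at 37 °C. Reactions were started with NADPH (6 mM stock). Samples were quenched with acetonitrile containing internal standard at 0, 5, 15, 30 and 45 min, then centrifuged, and the supernatant was diluted with water for LC/MS. Runs were in duplicate. T1/2 = ln2/k from the log-linear slope, and CLint was derived from T1/2.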

[27] = Stability in human liver microsomes assessed as intrinsic clearance at 1.5 uM preincubated for 5 mins with NADPH and measured after 45 mins by LC/MS analysis; type: ADME, Microsome; conditions: read-out: CLH; summary of the method: as §2
[28] = Stability in human liver microsomes assessed as compound remaining at 1.5 uM preincubated for 5 mins with NADPH and measured after 45 mins by LC/MS analysis; type: ADME, Microsome; conditions: liver microsomes, read-out: Stability; summary of the method: as §2

SMILES	solubility [1]	MIC [7]	MIC [8]	MIC [9]	MIC [10]	MIC [11]	MIC [12]	MIC [13]	MIC [14]	Ratio [15]	Ratio [16]	Ratio [17]	Ratio [18]	remaining at 0.5 h [19]	remaining at 1 h [20]	remaining at 1.5 h [21]	remaining at 2 h [22]	IC50 [23]	inhibition at 1 h, 30 µM [24]	other results
CC(=O)NC[C@H]1CN(c2ccc(-c3ccc(/C=N/N4CCN(C)CC4)cc3)c(F)c2)C(=O)O1	11.9 µg/mL (≈ 26.2 µM)	–	–	–	–	–	–	–	–	–	–	–	–	–	–	–	–	–	–	half-life [2]: 2.7 h; Drug metabolism [3]: Metabolite_Detected; Drug metabolism [4]: Metabolite_Detected; Drug metabolism [5]: Metabolite_Detected; Drug metabolism [6]: Metabolite_Detected
CC(=O)NC[C@H]1CN(c2ccc(-c3ccc(/C=N/N4CCOCC4)nc3)c(F)c2)C(=O)O1	–	0.125 µg/mL (≈ 0.283 µM)	0.125 µg/mL (≈ 0.283 µM)	0.25 µg/mL (≈ 0.566 µM)	0.25 µg/mL (≈ 0.566 µM)	0.25 µg/mL (≈ 0.566 µM)	0.25 to 0.5 µg/mL (≈ 0.566 to 1.13 µM)	0.25 to 0.5 µg/mL (≈ 0.566 to 1.13 µM)	1 µg/mL (≈ 2.27 µM)	2 - 4	2 - 4	2 - 4	2 - 4	–	–	–	–	–	–	–
CC(=O)NC[C@H]1CN(c2ccc(-c3ccc(/C=N/N4CCSCC4)c(O)c3)c(F)c2)C(=O)O1	–	0.125 µg/mL (≈ 0.265 µM)	0.125 µg/mL (≈ 0.265 µM)	0.125 µg/mL (≈ 0.265 µM)	0.125 µg/mL (≈ 0.265 µM)	0.125 µg/mL (≈ 0.265 µM)	0.125 to 0.25 µg/mL (≈ 0.265 to 0.529 µM)	0.125 to 0.25 µg/mL (≈ 0.265 to 0.529 µM)	0.125 to 0.25 µg/mL (≈ 0.265 to 0.529 µM)	–	–	–	–	96%	94.6%	82.9%	75.9%	> 25 µM	62%	Ratio [25]: 4 - 32
CC(=O)NC[C@H]1CN(c2ccc(-c3ccc(/C=N/N4CCS(=O)(=O)CC4)nc3)c(F)c2)C(=O)O1	68 µg/mL (≈ 139 µM)	0.125 µg/mL (≈ 0.255 µM)	0.125 µg/mL (≈ 0.255 µM)	0.125 µg/mL (≈ 0.255 µM)	0.25 µg/mL (≈ 0.511 µM)	0.125 µg/mL (≈ 0.255 µM)	0.25 to 0.5 µg/mL (≈ 0.511 to 1.02 µM)	0.25 to 0.5 µg/mL (≈ 0.511 to 1.02 µM)	0.5 µg/mL (≈ 1.02 µM)	2 - 4	2 - 4	2 - 4	2 - 4	99.7%	99.4%	99.2%	98.7%	> 25 µM	72%	half-life at 1.5 µM [26]: 6.82 h; CLint scaled at 1.5 µM [27]: 4.25 mL/min/kg; remaining at 0.75 h, 1.5 µM [28]: 93%
